Fewer inactive variants are shown than the library holds. A value given as a limit tells only on which side of the number the result lay.

Sequences and labels used below:
B1: tRNA (parent)
chain: GUUCCGUUGGCGUAAUGGUAACGCGUCUCCCUCCUAAGGAGAAGACUGCGGGUUCGAGUCCCGUACGGAACG

The data set covers variants of B1. The data set can be described thus: yeast fitness relative to wild type (ratio to wild type); higher = fitter; tRNA-Arg(CCU), competitive growth, 37 C, YPD. A digest of the protocol: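 Variants of the tRNA-Arg(CCU) gene were chemically synthesised with a 3% per-site mutation rate across 69 sites and placed at the native genomic locus in Saccharomyces cerevisiae. Six parallel replicates of the pooled strains were competed in YPD at 37°C for 24 hours, and gene amplicons from the start and end populations were read by 100-nucleotide paired-end sequencing. Darwinian fitness relative to wild type was derived from changes in genotype frequencies. Genotypes required ≥ 100 starting reads, and estimates < 0.5 were set to 0.5.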
On to U32A C55A, for which the yeast fitness amounted to 0.572.
The result for C5U G12C A21C C24A G41C U53A reads at most 0.5; that for U16G C29G C33U G39A C49U, at most 0.5; that for C11A U19G C49A, at most 0.5.
The result for A14G C46G reads 0.989.
The result for A14C C22U U64C A70G reads at most 0.5.
With G67C A70U, the yeast fitness came out at 0.904.
Next, U35C A42C G52C U53C G68U: at most 0.5.
For A37C A43C, the yeast fitness worked out at 0.931.
Next, U7G C27G U32C U35C A36G U53A G56A: at most 0.5; U8A C61U: 0.718.
As to C4A U7A, the yeast fitness was 0.679.
The result for U13A C61A reads 0.706; that for G9C C46U G48C C62U, at most 0.5; that for C33G A36C C46A, at most 0.5.
Next, U26A U35C A45U: 0.746.
Take U28C G63C U64A C66G: the yeast fitness is at most 0.5.
As to U7A C29G G38A G44A C46U C62G, the yeast fitness was at most 0.5.
The result for U2A C27U reads 0.982; that for C33U A57U U59C, 0.601; that for U19C A20U C22U C27G, 0.532.
Take G10C C27G A42C: the yeast fitness is at most 0.5.
Next, A14C G25C C62U: at most 0.5; C30A U64C: 0.885; C5G A14U C60A: at most 0.5.
On to U8G C22U A69U, for which the yeast fitness was 0.731.
Next, G9A U28G A40C A42G A69C: 0.963; A20G C24A C29G A37U G39A: at most 0.5; A37U A42G A45U C66U: at most 0.5.
Next, C22G G23C A43C G50C A70U: 0.517.
Turning to C11G U16A C29U A69C, the yeast fitness was 0.538.
Next, U2C A14C A37U A40C: at most 0.5.
For C4A A20C C27U C49G, the yeast fitness was at most 0.5.
For the variant A15U A20G U28A C33G, the yeast fitness was at most 0.5.
Next, C4U G18A G23C C24G C46G: at most 0.5; A15C C46U C49U G50A: at most 0.5; A36C A37G C49A A69U: at most 0.5.
Next, A45U U54A: 0.702; G9A G18A C24U A57C: at most 0.5; G6A U32G U35G: at most 0.5.
With A15U G23C C34G C55G, the yeast fitness was at most 0.5.
In the case of U2G U8C, the yeast fitness worked out at 0.891.
Next, C5U C11A A14G A42G C55U A65U: at most 0.5; C31U A45U G56C: at most 0.5.
As for G12A C66G, the yeast fitness came out at 0.79.
With C30A G44A A45C, the yeast fitness is at most 0.5.
Next, C24U U32A C33G: at most 0.5; A20U G25C U47A C60G: at most 0.5.
The result for G10A G38C reads 0.549; that for U19C C24G, 0.621; that for A15U C29U C46U, 0.667.
The result for G17C G39C A45U G58C reads at most 0.5; that for G23A C31U A69U, 0.675; that for A43G C49G, 0.732.
Turning to U2G G9A C22A C24A A43C, the yeast fitness is at most 0.5.
Next, U2G C33U A36U A43C: 0.688; U2C U19C G50A: 0.593.
For C5G A15U C30A C31A C49U C66G, the yeast fitness is at most 0.5.
Next, C11A U16C G18C A45C A57C C62U: at most 0.5.
The result for C5A A40G C49U reads 0.548; that for U13C C34G G67A, at most 0.5.
Next, G6A G12A A57U: at most 0.5; C11G G12A A45C C46G G52A: at most 0.5; C22U C66A: 0.716.
As for A40C A42U G56A C66G, the yeast fitness was at most 0.5.
Take U13A C30A A69C: the yeast fitness amounted to 0.656.
The result for G9C U26G U32A A57U reads 0.633; that for U2C C22U G48A G63C, 0.701.
The result for U2G A21G U32C U59G C66U A70C reads at most 0.5.
With A21C A69C A70U, the yeast fitness stood at 0.686.
The result for G17C C24G G38C reads at most 0.5.
Next, U26A C30G C33U: 0.604; G9C A14G A70G: 0.746.
The result for G12A U28C A37C A43C C49G reads 0.548; that for G48C C49U C60A A65U, at most 0.5.
Consider G10A U32G C34A, for which the yeast fitness was at most 0.5.
The result for C31G G50A reads 0.837; that for G12A C22U A37U G50C C66U, 0.538; that for C31U A37G C62G, 0.517.
Next, U3A C46U G56C A69U: at most 0.5; U3A U16C: 0.824.
The result for G48A G52C A57C reads 0.622; that for U2G C31G, 1.02.
Turning to C11A A20G C62U C66A, the yeast fitness is at most 0.5.
Turning to G6C A21U U26C, the yeast fitness is at most 0.5.
The result for C46U G51A C66U reads 0.778; that for G38A U47C C62U, 0.539.
The result for G23C C49G A57G A70U reads at most 0.5; that for G6A A21G C46A U54C, at most 0.5; that for C5U C31G G51C, 0.572.
The result for C4U U26G C29U A65U reads at most 0.5; that for U2G C4A A43U, 0.717.
With A14G U53C, the yeast fitness came out at 0.775.
Take G6A G9C: the yeast fitness is 0.81.
On to C29A A42G A57C, for which the yeast fitness came out at 0.592.
Next, G18C C29G A45G C66U A69C: at most 0.5; C11U G25A C66U A70C: 0.688.
With C5G C30G G52C, the yeast fitness is 0.519.
As to C4G U19A C46U A70U, the yeast fitness was at most 0.5.
The result for G25C G51C reads 0.654; that for C5U G25A A70C, 0.796; that for C5U C33G C49A, at most 0.5.
For the variant U13C U47C C62G, the yeast fitness is at most 0.5.
The result for C24U G52A reads 0.871.
In the case of U7G C11G C34U C49U U59C C62G, the yeast fitness was at most 0.5.
The result for C5G C22A A43G reads 0.557; that for G6C A45C G48A G51C, at most 0.5.
The result for C22G C46U reads 0.929.
With G6A A14U C33G, the yeast fitness is at most 0.5.
The result for C4G G39A A65U reads 0.576; that for A15C C46U C66A, 0.55; that for C5G A15U A40U G67C, at most 0.5.
Next, G6A C27A: 0.707; U2A G25A: 0.828.
Consider U8A U26A C29A A65C, for which the yeast fitness came to 0.761.
The result for G9A C11A A69C reads 0.567; that for U8G C49U G51A A65U, at most 0.5; that for C30A A57G A70U, 0.765.
C5G G25A C62G: the yeast fitness was found to be 0.648.
C46G C49U A69U: the yeast fitness was found to be 1.04.
The result for C4A A20G C24G C31G reads at most 0.5; that for A21G G23A C31U G63C A69U, at most 0.5; that for A15U G23C C33A G63C G68U, at most 0.5.
Next, C5A A21U A65G: 0.636.
Consider A14G C27U, for which the yeast fitness worked out at 0.974.
The result for A42U A57C C61U G67C reads at most 0.5; that for C4G G6A G23A A43G C55U, at most 0.5; that for U3C A40U C49A, 0.577.
For the variant A40U U59C, the yeast fitness was 0.913.
The result for U7G A45G A65C C66A reads 1.03; that for A20U A45G C46U C66U, 0.626; that for A45G C49U, 0.941.
Next, C5G A15G U16A A20G U28A C30A C33A A36U G50A C66U: at most 0.5.
Regarding U7A G10A A15U A43G G50A, the yeast fitness is 0.53.
The result for C30U G51C G58A reads at most 0.5.
The result for G17C A20U A42U reads 0.604; that for C11G G12C A20C C24G A37G C60G C61U, at most 0.5; that for U7C C27U A36C G56C G68A A70U, at most 0.5.
Regarding C5U C33U G39A, the yeast fitness worked out at 0.649.
The result for G12A A14C G50C reads 0.535; that for U13A C33G A36G C49A, at most 0.5; that for C5A C22A G50C A69C, 0.845.
Next, U3A G9C G39A C55U A70C: at most 0.5.
The result for C5U G56C A65G reads 0.536.
In the case of U2A U16A G56C A57G C62U, the yeast fitness is at most 0.5.
C33U U64A: the yeast fitness stood at 0.677.
Next, G6A C24G: 0.625; C33G G63U U64A: 0.553.
The result for U32C A65C reads 1.03; that for U3C C4A A36U A43U, at most 0.5; that for C22U C29A A65U, at most 0.5.
Next, A37G C61A C66U: at most 0.5.
As for C5G G52A G56C, the yeast fitness was at most 0.5.
For C4G U59A U64G A65C, the yeast fitness was at most 0.5.
Next, G25A G41C U54G C61U: at most 0.5; A14G G17C G39A: at most 0.5.
The result for C4G G9A A14G G25C A57C U64A reads at most 0.5; that for C29U C49U C61U, 0.532.
The result for C4A G9A C22A C27G G56A reads at most 0.5; that for G12A C30G C49A G51A, at most 0.5; that for C11G G23C A36U G44C C62A, at most 0.5.
Turning to U3A A15G U19A G41A G50A, the yeast fitness is at most 0.5.
The result for C11U C29A U35C reads at most 0.5; that for G50C A57U, 0.63; that for U13A U16A U54A, 0.505.
Next, U2A A40U G48A: 0.681.
Next, C4A C24U C55A A65C: at most 0.5.

The record behind these values is the RNAGym collection of RNA variant scans (doi:10.1126/science.aae0568).
